# Laboratory results reported in ChEMBL document CHEMBL3259705, “Geranyl and neryl triazole bisphosphonates as inhibitors of geranylgeranyl diphosphate synthase” (Bioorg Med Chem, 2014).
# Activity calls are given as the source filed them. No cut-off for these calls is given here.
# Key:
# [1] = biological target: T1, Geranylgeranyl pyrophosphate synthase (Homo sapiens) (UniProt O95749); test: Inhibition of GGDPS in human RPMI-8226 cells assessed as disruption of Rab6 geranylgeranylation at 10 uM after 48 hrs by western blot analysis; type: cell-based
# T1 sequence (whole entry): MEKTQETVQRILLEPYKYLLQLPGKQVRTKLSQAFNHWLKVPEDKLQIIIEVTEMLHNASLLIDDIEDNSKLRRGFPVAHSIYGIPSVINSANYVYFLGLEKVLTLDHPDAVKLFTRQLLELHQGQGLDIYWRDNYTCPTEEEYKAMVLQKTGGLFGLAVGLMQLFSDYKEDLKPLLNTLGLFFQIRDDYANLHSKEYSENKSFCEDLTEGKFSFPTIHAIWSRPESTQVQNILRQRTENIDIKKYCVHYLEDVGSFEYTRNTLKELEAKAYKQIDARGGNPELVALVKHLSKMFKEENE
# Summary of the method: (§1)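 RPMI-8226 human myeloma cells exposed 48 h to test agent. For Rap1a, RIPA whole-cell lysate probed with an antibody recognising only unmodified Rap1a, β-tubulin as loading control. Rab6 read from Triton X-114 aqueous versus detergent fractions, with β-tubulin for aqueous and calnexin for detergent loading. Equal protein by BCA, SDS-PAGE/immunoblot with ECL. Blots representative of two independent experiments.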
# [2] = biological target: T1, Geranylgeranyl pyrophosphate synthase (Homo sapiens); settings: RPMI-8226, 10 uM
# [3] = biological target: T2, Farnesyl pyrophosphate synthase (Homo sapiens) (UniProt P14324); test: Inhibition of FDPS in human RPMI-8226 cells assessed as disruption of Ras farnesylation after 48 hrs by western blot analysis; type: cell-based
# T2 sequence (whole entry): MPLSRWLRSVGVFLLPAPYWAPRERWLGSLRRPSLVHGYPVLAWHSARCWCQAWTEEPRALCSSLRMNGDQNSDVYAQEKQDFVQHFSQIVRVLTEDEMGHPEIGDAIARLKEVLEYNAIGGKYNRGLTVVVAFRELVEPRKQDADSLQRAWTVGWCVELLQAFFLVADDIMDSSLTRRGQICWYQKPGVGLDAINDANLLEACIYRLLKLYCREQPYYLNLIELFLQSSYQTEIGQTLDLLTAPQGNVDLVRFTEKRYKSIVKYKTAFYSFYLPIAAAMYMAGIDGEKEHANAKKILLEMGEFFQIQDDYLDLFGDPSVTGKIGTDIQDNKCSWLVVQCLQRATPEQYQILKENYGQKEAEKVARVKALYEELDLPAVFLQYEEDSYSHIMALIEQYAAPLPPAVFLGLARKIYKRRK
# [4] = biological target: T1, Geranylgeranyl pyrophosphate synthase (Homo sapiens); test: Inhibition of GGDPS in human RPMI-8226 cells assessed as disruption of Rap1a geranylgeranylation at 10 uM after 48 hrs by western blot analysis; type: cell-based; summary of the method: as §1
# [5] = biological target: T1, Geranylgeranyl pyrophosphate synthase (Homo sapiens); settings: RPMI-8226, 1 uM
# [6] = biological target: Protein farnesyltransferase (Homo sapiens, UniProt P49354+P49356); test: Inhibition of recombinant FTase (unknown origin) assessed as decrease in prenylated fluorescent peptides level using dansyl-GCVLS and FPP as substrate after 1 hr by HPLC-fluorescence detection analysis; type: protein-complex assay
# Summary of the method: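 3 nM recombinant FTase started reaction in pH 7.5 Tris buffer with DTT, 10 mM MgCl2, 10 µM ZnCl2, 0.04% DDM, plus 10 µM FPP and 5 µM dansyl-GCVLS. Run 1 h at 30 °C, stopped with acetonitrile/5% HCl, centrifuged. Prenylated peptide quantified by HPLC-fluorescence. IC50 taken from concentration-response curves.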
# [7] = biological target: T1, Geranylgeranyl pyrophosphate synthase (Homo sapiens); settings: RPMI-8226, 10 uM; remark: listed apart in the source
# [8] = Inhibition of recombinant GGTase 2 (unknown origin) using recombinant Rab1A and [3H]GGPP as substrate after 20 mins by liquid scintillation counting analysis in presence of recombinant REP-2; design: species or system Homo sapiens
# Summary of the method: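 30 nM recombinant GGTase II with 2 µM His-tagged Rab1A (E. coli-expressed, Ni-NTA purified) and 1 µM REP-2 in HEPES buffer with MgCl2, DTT, NP-40. Started with 5 µM [3H]-GGPP, 20 min at 37 °C, ended with HCl/EtOH. Filtered on P-81 paper, washed and scintillation counted. Tested up to 1 mM.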
# [9] = biological target: T1, Geranylgeranyl pyrophosphate synthase (Homo sapiens); settings: RPMI-8226, 10 uM; remark: listed apart in the source
# [10] = biological target: T3, Farnesyl pyrophosphate synthase (Homo sapiens, UniProt P14324); test: Inhibition of recombinant FDPS (unknown origin) assessed as decrease in radiolabeld […] level using GPP and [14C]IPP as substrate treated with enzyme for 10 mins prior to substrate challenge for 30 mins by liquid scintillation counting analysis
# T3 sequence (P14324 whole entry): T2 sequence (whole entry)
# Summary of the method: (§2)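 Enzyme (10 nM FDPS or 20 nM GGDPS) preincubated with compound 10 min at room temperature in 50 mM Tris-HCl pH 7.7, 20 mM MgCl2, 5 mM TCEP, 5 µg/mL BSA. Started with 10 µM GPP (FDPS) or 10 µM FPP (GGDPS) plus 10 µM [14C]-IPP; 37 °C, 30 min. Stopped with saturated NaCl, butanol-extracted, counted. IC50 from concentration-response curves.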
# [11] = biological target: T1, Geranylgeranyl pyrophosphate synthase (Homo sapiens); settings: RPMI-8226, 10 uM; remark: listed apart in the source
# [12] = biological target: T1, Geranylgeranyl pyrophosphate synthase (Homo sapiens); settings: RPMI-8226, 1 uM; remark: listed apart in the source
# [13] = biological target: Geranylgeranyl transferase type I (Homo sapiens, UniProt P49354+P53609); test: Inhibition of recombinant GGTase 1 (unknown origin) assessed as decrease in prenylated fluorescent peptides level using dansyl-GCVLS and GGPP as substrate after 1 hr by HPLC-fluorescence detection analysis
# Summary of the method: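 Reaction started by adding 12 nM recombinant GGTase I to pH 7.5 Tris buffer with DTT, 5 mM MgCl2, 50 µM ZnCl2, 10 mM KCl, 0.04% DDM, 10 µM GGPP and 7 µM dansyl-GCVLS. Incubated 1 h at 30 °C, then acid-acetonitrile quench. Prenylated peptide measured by HPLC with fluorescence. IC50 from concentration-response curves.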
# [14] = biological target: T1, Geranylgeranyl pyrophosphate synthase (Homo sapiens); settings: RPMI-8226, 1 uM; remark: listed apart in the source
# [15] = biological target: T4, Geranylgeranyl pyrophosphate synthase (Homo sapiens, UniProt O95749); test: Inhibition of recombinant GGDPS (unknown origin) assessed as decrease in radiolabeld GGPP level using FPP and [14C]IPP as substrate treated with enzyme for 10 mins prior to substrate challenge for 30 mins by liquid scintillation counting analysis; summary of the method: as §2
# T4 sequence (O95749 whole entry): T1 sequence (whole entry)
# [16] = biological target: T5, 3-hydroxy-3-methylglutaryl-coenzyme A reductase (Homo sapiens) (UniProt P04035); test: Inhibition of HMG-coA reductase in human RPMI-8226 cells assessed as disruption of Rap1a geranylgeranylation at 10 uM after 48 hrs by western blot analysis; type: cell-based
# T5 sequence (whole entry): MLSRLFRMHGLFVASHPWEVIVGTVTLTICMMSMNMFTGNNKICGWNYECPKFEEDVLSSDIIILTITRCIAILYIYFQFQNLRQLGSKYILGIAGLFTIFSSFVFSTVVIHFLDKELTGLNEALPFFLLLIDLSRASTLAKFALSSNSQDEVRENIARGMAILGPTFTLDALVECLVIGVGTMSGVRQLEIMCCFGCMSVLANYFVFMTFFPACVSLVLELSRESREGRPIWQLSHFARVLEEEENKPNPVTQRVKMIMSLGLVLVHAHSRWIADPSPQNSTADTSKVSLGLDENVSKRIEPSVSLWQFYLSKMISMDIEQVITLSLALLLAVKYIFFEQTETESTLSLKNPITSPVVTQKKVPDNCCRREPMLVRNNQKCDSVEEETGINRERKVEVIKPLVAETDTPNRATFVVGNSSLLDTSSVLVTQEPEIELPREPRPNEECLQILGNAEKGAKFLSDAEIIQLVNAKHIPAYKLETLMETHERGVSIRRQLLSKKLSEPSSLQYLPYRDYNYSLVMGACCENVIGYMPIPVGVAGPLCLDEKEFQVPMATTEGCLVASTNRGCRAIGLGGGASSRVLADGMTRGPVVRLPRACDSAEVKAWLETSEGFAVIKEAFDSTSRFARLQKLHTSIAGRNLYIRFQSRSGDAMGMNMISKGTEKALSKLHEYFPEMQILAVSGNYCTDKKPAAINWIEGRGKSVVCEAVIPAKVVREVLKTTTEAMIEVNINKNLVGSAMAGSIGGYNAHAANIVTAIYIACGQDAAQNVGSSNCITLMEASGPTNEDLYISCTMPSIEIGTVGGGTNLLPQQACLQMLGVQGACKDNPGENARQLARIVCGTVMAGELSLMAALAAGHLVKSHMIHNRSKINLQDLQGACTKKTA
# Summary of the method: (§3)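 RPMI-8226 cells held 48 h with 10 µM inhibitor, with or without isoprenoid add-back (1 mM mevalonate, 10 µM FPP or 10 µM GGPP). RIPA whole-cell lysate immunoblotted with an antibody detecting only unmodified Rap1a, β-tubulin as loading control. Protein equalised by BCA. Two independent experiments.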
# [17] = biological target: T5, 3-hydroxy-3-methylglutaryl-coenzyme A reductase (Homo sapiens); test: Inhibition of HMG-coA reductase in human RPMI-8226 cells assessed as disruption of Rap1a geranylgeranylation at 10 uM after 48 hrs by western blot analysis in presence of 1 mM mevalonate; type: cell-based; summary of the method: as §3
# [18] = biological target: T5, 3-hydroxy-3-methylglutaryl-coenzyme A reductase (Homo sapiens); test: Inhibition of HMG-coA reductase in human RPMI-8226 cells assessed as disruption of Rap1a geranylgeranylation at 10 uM after 48 hrs by western blot analysis in presence of 10 uM GGPP; type: cell-based; summary of the method: as §3
inhibition [16],inhibition [17],inhibition [18],Compound,disruption of Rab6 geranylgeranylation (active/not active) [1],inhibition [2],inhibition [3],disruption of Rap1a geranylgeranylation (active/not active) [4],inhibition [5],IC50 [6] [µM],inhibition [7],IC50 [8] [µM],inhibition [9],IC50 [10] [µM],inhibition [11],inhibition [12],IC50 [13] [µM],inhibition [14],IC50 [15] [µM]
–,–,–,CC(C)=CCC/C(C)=C/CC(C/C=C(\C)CCC=C(C)C)(P(=O)(O)O)P(=O)(O)O,Active,Active,inactive,Active,–,–,–,–,–,–,–,–,–,–,–
–,–,–,CC(C)=CCC/C(C)=C\Cn1cc(CC(P(=O)(O)O)P(=O)(O)O)nn1,Active,Active,inactive,Active,Active,400,Active,> 1000,Active,79,inactive,Active,500,Active,–
–,–,–,CC(C)=CCC[C@]1(C)O[C@@H]1Cn1cc(CC(P(=O)(O)O)P(=O)(O)O)nn1 (racemic),inactive,–,inactive,inactive,–,340,–,> 1000,–,47,–,–,300,–,17
–,–,–,CC(C)=CCCC(C)=CCn1cc(CC(P(=O)(O)O)P(=O)(O)O)nn1 (mixture of isomers),Active,Active,inactive,Active,Active,500,–,> 1000,–,84,–,Active,200,–,–
Active,inactive,inactive,CC[C@H](C)C(=O)O[C@H]1C[C@@H](C)C=C2C=C[C@H](C)[C@H](CC[C@@H]3C[C@@H](O)CC(=O)O3)[C@H]21,–,–,–,–,–,–,–,–,–,–,–,–,–,–,–
–,–,–,CC(C)=CCC[C@@]1(C)O[C@@H]1Cn1cc(CC(P(=O)(O)O)P(=O)(O)O)nn1 (racemic),inactive,–,inactive,inactive,–,400,–,> 1000,–,33,–,–,500,–,23
–,–,–,CC(C)=CCC/C(C)=C/Cn1cc(CC(P(=O)(O)O)P(=O)(O)O)nn1,–,inactive,inactive,Active,inactive,> 500,–,> 1000,–,57,–,inactive,340,–,–
